The term inhibition denotes how much of the control response was suppressed. Higher therefore signals a response far below the control.

In one assay the test system is Mycobacterium tuberculosis. The assay is described as follows: Antitubercular activity against Mycobacterium tuberculosis H37Rv at 12.5 ug/mL after 5 to 8 days. In kind it is functional. Put shortly:
(§1)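 Inoculum diluted to reach growth index 999 in 5 days. Compound added from DMSO stock to 4 ml radiometric 7H12 (BACTEC-12B) broth; DMSO-only controls. Incubated at 37 °C, GI read daily until control reached 999. %inhibition = (1 − GI test/GI control) × 100.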
Compound `Cc1ccc(C)c2c(CC(=O)N/N=C/c3ccccc3)cc(=O)oc12` gave an inhibition at 12.5 µg/mL of 70%.
`COc1cc(/C=N/NC(=O)Cc2cc(=O)oc3c(C)ccc(C)c23)cc(OC)c1OC` gave an inhibition at 12.5 µg/mL of 52%.
As to `Cc1ccc(C)c2c(CC(=O)N/N=C/c3ccccc3Cl)cc(=O)oc12`, testing at 12.5 µg/mL gave an inhibition of 48%.
Still for that read-out and setting: as for `Cc1ccc(C)c2c(CC(=O)N/N=C/c3ccc(N(C)C)cc3)cc(=O)oc12`, the figure is 7%.
Still for that read-out and setting: as for `COc1ccccc1/C=N/NC(=O)Cc1cc(=O)oc2c(C)ccc(C)c12`, the figure is 54%; as for `Cc1cc2oc(=O)cc(CC(=O)N/N=C/c3ccc(Cl)cc3)c2cc1C`, 32%.
On the same count and under the same terms, as for `CSc1ccc(/C=N/NC(=O)Cc2cc(=O)oc3cc(C)c(C)cc23)cc1`, the figure is 6%; as for `Cc1cc2oc(=O)cc(CC(=O)N/N=C/c3ccccc3[N+](=O)[O-])c2cc1C`, 11%; as for `Cc1ccc(C)c2c(CC(=O)N/N=C/c3ccccc3[N+](=O)[O-])cc(=O)oc12`, 65%.
In the case of `Cc1ccc(C)c2c(CC(=O)N/N=C/c3ccc(Cl)cc3)cc(=O)oc12`, the inhibition at 12.5 µg/mL amounted to 62%.
Still for that read-out and setting: as for `Cc1cc2oc(=O)cc(CC(=O)N/N=C/c3cccc([N+](=O)[O-])c3)c2cc1C`, the figure is 31%; as for `Cc1cc2oc(=O)cc(CC(=O)N/N=C/c3ccccc3Cl)c2cc1C`, 17%; as for `Cc1ccc(C)c2c(CC(=O)N/N=C/c3cccc([N+](=O)[O-])c3)cc(=O)oc12`, 39%.

The next assay deals with Mycobacterium tuberculosis. The assay is described as follows: Antitubercular activity against Mycobacterium tuberculosis H37Rv at 6.25 ug/mL after 5 to 8 days. The format is functional. The procedure, abridged: as §1
Compound `Cc1ccc2oc(=O)cc(CC(=O)N/N=C/c3ccccc3Cl)c2c1` had an inhibition at 6.25 µg/mL of 34%.
The same measure, in the same setting: as for `COc1cc(/C=N/NC(=O)Cc2cc(=O)oc3ccc(C)cc23)cc(OC)c1OC`, the figure is 34%; as for `COc1ccc(/C=N/NC(=O)Cc2cc(=O)oc3ccc(C)cc23)cc1OC`, 29%.
Compound `Cc1ccc2oc(=O)cc(CC(=O)N/N=C/c3ccc(F)cc3)c2c1` gave an inhibition at 6.25 µg/mL of 26%.
On the same count and under the same terms, as for `Cc1ccc2oc(=O)cc(CC(=O)N/N=C/c3ccccc3)c2c1`, the figure is 34%; as for `Cc1ccc2oc(=O)cc(CC(=O)N/N=C/c3ccc(Cl)cc3)c2c1`, 19%; as for `Cc1ccc2oc(=O)cc(CC(=O)N/N=C/c3cccc(Cl)c3)c2c1`, 21%.
Still for that read-out and setting: as for `O=C(Cc1cc(=O)oc2cc(O)ccc12)N/N=C/c1cccc([N+](=O)[O-])c1`, the figure is 93%; as for `COc1ccc(/C=N/NC(=O)Cc2cc(=O)oc3ccc(C)cc23)cc1`, 33%; as for `Cc1ccc2oc(=O)cc(CC(=O)N/N=C/c3ccccc3O)c2c1`, 55%.
Still for that read-out and setting: as for `COc1cccc(/C=N/NC(=O)Cc2cc(=O)oc3ccc(C)cc23)c1`, the figure is 19%; as for `Cc1ccc2oc(=O)cc(CC(=O)N/N=C/c3cccc([N+](=O)[O-])c3)c2c1`, 19%.

Values taken from ChEMBL document CHEMBL1154457, “Synthesis, anti-tubercular activity and 3D-QSAR study of coumarin-4-acetic acid benzylidene hydrazides” (2008).
